Test results: ChEMBL document CHEMBL4028872, “Structure-Activity Relationship, Pharmacological Characterization, and Molecular Modeling of Noncompetitive Inhibitors of the Betaine/γ-Aminobutyric Acid Transporter 1 (BGT1)” (J Med Chem, 2017)
≈ marks a conversion by molar mass, not a printed value. Calls of active or inactive are those of the source. The rule behind the calls is not given here.

Columns and labels:
[1] = Solubility of compound in pH 7.4 phosphate buffer after 24 hrs by HPLC-UV method; assay type: physicochemical
[2] = target: T1, Sodium- and chloride-dependent GABA transporter 2 (Homo sapiens, UniProt Q9NSD5); assay: Inhibition of human GAT2 expresses in tsA201 cells assessed as reduction in [3H]GABA uptake after 3 mins by scintillation counting method; assay type: cell-based
T1 sequence (Q9NSD5 whole entry): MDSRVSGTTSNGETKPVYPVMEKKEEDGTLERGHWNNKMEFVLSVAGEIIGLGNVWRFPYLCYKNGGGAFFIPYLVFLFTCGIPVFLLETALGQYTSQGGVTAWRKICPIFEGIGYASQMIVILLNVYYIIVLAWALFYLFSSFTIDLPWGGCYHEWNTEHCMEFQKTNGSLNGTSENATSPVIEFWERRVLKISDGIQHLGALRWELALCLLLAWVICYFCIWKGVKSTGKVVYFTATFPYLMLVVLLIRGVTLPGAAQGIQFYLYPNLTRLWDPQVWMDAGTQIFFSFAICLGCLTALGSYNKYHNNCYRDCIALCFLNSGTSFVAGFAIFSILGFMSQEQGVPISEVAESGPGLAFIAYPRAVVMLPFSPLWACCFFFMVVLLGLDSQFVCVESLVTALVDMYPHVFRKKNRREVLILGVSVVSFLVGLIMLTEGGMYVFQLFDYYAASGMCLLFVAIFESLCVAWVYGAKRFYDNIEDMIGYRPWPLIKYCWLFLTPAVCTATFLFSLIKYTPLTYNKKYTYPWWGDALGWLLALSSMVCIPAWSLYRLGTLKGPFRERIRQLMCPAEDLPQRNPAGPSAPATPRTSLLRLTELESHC
Procedure, shortened: (§1)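 Wild-type human GAT transiently expressed in tsA201 cells via pcDNA5/FRT and PolyFect. Uptake of 30 nM [3H]GABA was run for 3 min at 37 °C in HBSS/20 mM HEPES with 1 mM CaCl2 and 1 mM MgCl2, pH 7.4, across a range of test concentrations. Ice-cold washes were followed by scintillation counting. IC50 was obtained by sigmoidal variable-slope fitting, reported as mean pIC50 ± S.E.M.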

[3] = target: T2, Sodium- and chloride-dependent GABA transporter 3 (Homo sapiens, UniProt P48066); assay: Inhibition of human GAT3 expresses in tsA201 cells assessed as reduction in [3H]GABA uptake after 3 mins by scintillation counting method; assay type: cell-based; procedure, shortened: as §1
T2 sequence (P48066 whole entry): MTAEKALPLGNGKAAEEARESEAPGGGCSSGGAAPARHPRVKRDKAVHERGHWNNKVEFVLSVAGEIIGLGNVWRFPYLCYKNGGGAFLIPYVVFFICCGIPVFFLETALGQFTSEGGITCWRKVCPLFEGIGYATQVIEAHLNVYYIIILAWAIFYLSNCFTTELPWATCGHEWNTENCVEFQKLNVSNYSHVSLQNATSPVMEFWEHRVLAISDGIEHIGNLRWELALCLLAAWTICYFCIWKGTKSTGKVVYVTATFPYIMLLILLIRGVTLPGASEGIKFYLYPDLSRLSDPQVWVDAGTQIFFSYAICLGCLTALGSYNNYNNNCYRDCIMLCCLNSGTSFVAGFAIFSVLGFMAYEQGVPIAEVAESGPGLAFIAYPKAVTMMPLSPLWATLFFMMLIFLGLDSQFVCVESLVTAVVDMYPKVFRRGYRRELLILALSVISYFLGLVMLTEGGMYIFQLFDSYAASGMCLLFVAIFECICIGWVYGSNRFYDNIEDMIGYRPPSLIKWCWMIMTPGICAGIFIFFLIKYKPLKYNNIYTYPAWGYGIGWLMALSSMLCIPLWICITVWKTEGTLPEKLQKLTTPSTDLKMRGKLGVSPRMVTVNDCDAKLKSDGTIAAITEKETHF

[4] = target: T3, GABA transporter 2 (Mus musculus, UniProt P31651); assay: Inhibition of mouse BGT1 expressed in HEK293 cells assessed as reduction in [3H]GABA uptake after 3 mins by scintillation counting method; assay type: cell-based; settings: read-out: IC50
T3 sequence (P31651 whole entry): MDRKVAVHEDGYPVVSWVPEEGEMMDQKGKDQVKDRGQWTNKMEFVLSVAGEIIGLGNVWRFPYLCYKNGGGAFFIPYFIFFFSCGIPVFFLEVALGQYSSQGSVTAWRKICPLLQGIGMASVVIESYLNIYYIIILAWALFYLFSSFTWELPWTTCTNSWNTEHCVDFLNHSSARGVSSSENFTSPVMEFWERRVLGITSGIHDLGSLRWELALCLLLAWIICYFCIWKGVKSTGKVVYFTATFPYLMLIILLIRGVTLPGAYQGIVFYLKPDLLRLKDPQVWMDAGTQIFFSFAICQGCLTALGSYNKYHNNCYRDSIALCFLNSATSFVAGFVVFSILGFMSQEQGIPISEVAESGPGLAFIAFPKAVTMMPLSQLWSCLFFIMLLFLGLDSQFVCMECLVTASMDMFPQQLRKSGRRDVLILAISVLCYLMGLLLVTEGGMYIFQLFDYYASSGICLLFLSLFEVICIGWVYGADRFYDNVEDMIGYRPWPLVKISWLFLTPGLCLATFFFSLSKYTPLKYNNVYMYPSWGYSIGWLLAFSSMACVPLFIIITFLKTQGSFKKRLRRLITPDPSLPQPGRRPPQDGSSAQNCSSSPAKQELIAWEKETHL
Procedure, shortened: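 HEK293 lines stably expressing a single mouse GAT subtype, kept under blasticidin-S (5 µg/mL) selection. Cells were assayed about 24 h after plating with 30 nM [3H]GABA plus varying compound concentrations for 3 min at 37 °C in HBSS buffered with 20 mM HEPES (1 mM CaCl2, 1 mM MgCl2, pH 7.4). Cells were washed ice-cold and radioactivity counted. IC50 came from sigmoidal variable-slope fits.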

[5] = target: 5-hydroxytryptamine receptor 2B (Homo sapiens) (UniProt P41595); assay: Displacement of [3H]LSD from human 5-HT2B receptor expressed in HEK cell membranes at 10 uM after 90 mins by scintillation counting method
Chain of 5-hydroxytryptamine receptor 2B (Homo sapiens) (P41595 whole entry): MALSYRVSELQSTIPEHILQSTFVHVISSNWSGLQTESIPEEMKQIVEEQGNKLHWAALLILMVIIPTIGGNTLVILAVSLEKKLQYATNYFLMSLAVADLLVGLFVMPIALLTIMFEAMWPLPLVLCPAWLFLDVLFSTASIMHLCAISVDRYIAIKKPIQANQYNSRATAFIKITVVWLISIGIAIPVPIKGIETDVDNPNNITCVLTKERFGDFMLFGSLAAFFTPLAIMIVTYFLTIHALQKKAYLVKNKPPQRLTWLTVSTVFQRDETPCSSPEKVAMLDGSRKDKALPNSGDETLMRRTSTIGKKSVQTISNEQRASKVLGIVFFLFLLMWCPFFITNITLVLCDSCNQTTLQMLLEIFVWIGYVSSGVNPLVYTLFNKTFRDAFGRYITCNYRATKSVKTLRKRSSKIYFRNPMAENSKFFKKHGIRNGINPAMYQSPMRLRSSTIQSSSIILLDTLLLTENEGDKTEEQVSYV

[6] = target: D(1A) dopamine receptor (Homo sapiens) (UniProt P21728); assay: Displacement of [3H]SCH23390 from human Dopamine receptor D1 receptor expressed in HEKT cell membranes at 10 uM after 90 mins by scintillation counting method
Chain of D(1A) dopamine receptor (Homo sapiens) (P21728 whole entry): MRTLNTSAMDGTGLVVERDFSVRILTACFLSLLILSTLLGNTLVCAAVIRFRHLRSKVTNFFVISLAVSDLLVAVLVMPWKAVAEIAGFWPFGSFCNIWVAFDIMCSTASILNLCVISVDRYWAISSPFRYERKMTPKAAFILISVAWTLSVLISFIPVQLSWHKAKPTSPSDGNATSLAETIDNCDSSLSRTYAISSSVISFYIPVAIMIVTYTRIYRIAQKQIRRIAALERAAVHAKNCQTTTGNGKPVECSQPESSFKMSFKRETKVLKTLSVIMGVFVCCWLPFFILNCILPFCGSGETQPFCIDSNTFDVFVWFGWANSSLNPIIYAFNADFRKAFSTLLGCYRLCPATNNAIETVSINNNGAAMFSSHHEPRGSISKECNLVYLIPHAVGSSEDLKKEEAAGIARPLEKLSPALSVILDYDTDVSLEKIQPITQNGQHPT

[7] = target: Sodium- and chloride-dependent betaine transporter (Homo sapiens, UniProt P48065, I386F); assay: Inhibition of human BGT1 I386F mutant expressed in tsA201 cells assessed as reduction in [3H]GABA uptake after 3 mins by scintillation counting method; assay type: cell-based
Chain of Sodium- and chloride-dependent betaine transporter (Homo sapiens, UniProt P48065, I386F) (P48065 whole entry I386F): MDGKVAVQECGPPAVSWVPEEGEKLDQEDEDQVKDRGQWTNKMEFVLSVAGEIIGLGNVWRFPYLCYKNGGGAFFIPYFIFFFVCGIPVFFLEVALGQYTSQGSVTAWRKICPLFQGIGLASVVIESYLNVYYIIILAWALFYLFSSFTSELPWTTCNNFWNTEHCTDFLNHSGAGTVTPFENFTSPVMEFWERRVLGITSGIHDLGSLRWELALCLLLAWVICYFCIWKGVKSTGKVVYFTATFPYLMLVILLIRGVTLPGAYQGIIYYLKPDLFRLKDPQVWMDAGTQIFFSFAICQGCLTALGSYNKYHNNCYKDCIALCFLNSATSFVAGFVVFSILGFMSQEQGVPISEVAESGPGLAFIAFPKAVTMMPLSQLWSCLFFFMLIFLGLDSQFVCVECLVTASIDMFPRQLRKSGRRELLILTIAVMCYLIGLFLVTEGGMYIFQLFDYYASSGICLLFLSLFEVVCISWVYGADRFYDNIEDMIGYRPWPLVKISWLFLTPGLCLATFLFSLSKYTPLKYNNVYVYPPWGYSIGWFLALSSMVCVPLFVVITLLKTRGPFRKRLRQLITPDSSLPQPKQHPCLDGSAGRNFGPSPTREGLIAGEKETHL
Procedure, shortened: (§2)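 tsA201 cells transiently transfected with wild-type or mutant human BGT1 (PolyFect) were plated about 24 h before assay. Three ice-cold washes followed, then scintillation counting.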

[8] = target: Sodium- and chloride-dependent betaine transporter (Homo sapiens, UniProt P48065, Y453S); assay: Inhibition of human BGT1 Y453S mutant expressed in tsA201 cells assessed as reduction in [3H]GABA uptake after 3 mins by scintillation counting method; assay type: cell-based; procedure, shortened: as §2
Chain of Sodium- and chloride-dependent betaine transporter (Homo sapiens, UniProt P48065, Y453S) (P48065 whole entry Y453S): as the sequence (P48065 whole entry I386F) above, with F386I, Y453S counted along it

[9] = target: Sodium- and chloride-dependent betaine transporter (Homo sapiens, UniProt P48065, Y453A); assay: Inhibition of human BGT1 Y453A mutant expressed in tsA201 cells assessed as reduction in [3H]GABA uptake after 3 mins by scintillation counting method; assay type: cell-based; procedure, shortened: as §2
Chain of Sodium- and chloride-dependent betaine transporter (Homo sapiens, UniProt P48065, Y453A) (P48065 whole entry Y453A): as the sequence (P48065 whole entry I386F) above, with F386I, Y453A counted along it

Structure (SMILES) | solubility at 24 h [1] | IC50 ([2]; read-out: IC50) | IC50 ([3]; read-out: IC50) | IC50 [4] | inhibition [5] | inhibition [6] | IC50 ([7]; read-out: IC50) | IC50 ([7]; read-out: pIC50 (converted)) | IC50 [8] | IC50 [9] | IC50 [2] | IC50 [3]
O=C(NC1CCN(Cc2ccccc2)CC1)c1ccc(Cl)nc1Cl | 610 µg/mL (≈ 1670 µM) | 479 µM | > 1000 µM | 37 µM | Active | inactive | 47 µM | 43.7 µM | 25 µM | 23 µM |  | 
O=C(NC1CCN(Cc2ccccc2)CC1)c1ccc(Cl)cc1Cl | 40 µg/mL (≈ 110 µM) |  |  | 32 µM | Active | Active | 8 µM |  | 19 µM | 19 µM | > 100 µM | > 100 µM
